Results reported in ChEMBL document CHEMBL5214977, “Discovery and Optimization of Quinoline Analogues as Novel Potent Antivirals against Enterovirus D68” (J Med Chem, 2022).

How the values were obtained:
[1] = Metabolic stability in rat liver microsomes assessed as half life at 1 uM incubated upto 60 mins in presence of NADPH by LC-MS/MS analysis; type: ADME, Microsome; settings: 1 h
Method in brief: (§1)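 Test compound at 1 μM final was incubated at 37 °C with 0.5 mg/mL liver microsomal protein and 1 mM NADPH, alongside a no-NADPH control. Samples were quenched at 0, 5, 15, 30 and 60 min into solution containing verapamil internal standard, then centrifuged and analysed by LC-MS/MS. t1/2 and intrinsic clearance were derived from the extent of metabolism.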

[2] = test system: enterovirus D68; assay: Antiviral activity against Enterovirus-D68 STL-2014-12 infected in human RD cells assessed as reduction in virus induced cytopathic effect by measuring ATP level incubated for 72 hrs by cell titer-glo luminescent cell viability assay; type: functional, organism-based; settings: Enterovirus D, STL-2014-12, RD, 72 h
Method in brief: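 RD cells seeded at 1.5 × 10^4/well and grown 24 h, then given 100 TCID50 virus plus compound in 3-fold dilutions (0.01–200 μM). DMSO control. Incubated 37 °C for 72 h; ATP read by CellTiter-Glo luminescence and normalized to uninfected and infected controls. EC50 is the concentration giving 50% CPE reduction. Strains: STL-2014-12, US/KY/14-18953, US/MO/14-18947, Fermon.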

[3] = AUC (0 to t) in Sprague-Dawley rat at 5 mg/kg, po measured upto 24 hrs by LC-MS/MS analysis; type: ADME, organism-based; parameters: dose 5 mg/kg, time < 24 hrs, route po; settings: in vivo
Method in brief: (§2)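 Male SD rats (6–9 or 6–8 weeks old, n = 3 per route) received a single 1 mg/kg iv or 5 mg/kg po dose. The vehicle was 5% DMSO/5% Solutol HS-15/90% water or 5% DMSO/95% HP-β-CD in water. Jugular blood was drawn into heparin at 0.083 (iv only), 0.25, 0.5, 1, 2, 4, 6 and 24 h. Plasma was analysed by LC-MS/MS. Values are mean ± SD.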

[4] = AUC (0 to infinity) in Sprague-Dawley rat at 5 mg/kg, po measured upto 24 hrs by LC-MS/MS analysis; type: ADME, organism-based; parameters: time < 24 hrs, dose 5 mg/kg, route po; settings: in vivo; method in brief: as §2
[5] = AUC (0 to infinity) in Sprague-Dawley rat at 1 mg/kg, iv measured upto 24 hrs by LC-MS/MS analysis; type: ADME, organism-based; parameters: dose 1 mg/kg, time < 24 hrs, route iv; settings: in vivo; method in brief: as §2
[6] = test system: enterovirus D68; assay: Antiviral activity against Enterovirus D68 infected in human RD cells assessed as increase in viral RNA release temperature at 10 ug/ml incubated for 15 mins by particle release thermal stability assay (reference value: 52 degree C); type: functional; settings: dose 10 µg/ml, 0.25 h
[7] = Tmax in Sprague-Dawley rat at 5 mg/kg, po measured upto 24 hrs by LC-MS/MS analysis; type: ADME, organism-based; settings: in vivo; method in brief: as §2
[8] = Half life in Sprague-Dawley rat at 5 mg/kg, po measured upto 24 hrs by LC-MS/MS analysis; type: ADME, organism-based; settings: in vivo; method in brief: as §2
[9] = Selectivity index, ratio of CC50 for human RD cells to EC50 for Enterovirus-D68 STL-2014-12 infected in human RD cells to; type: toxicity, cell-based
Method in brief: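 EC50 came from a CPE reduction assay. RD cells (1.5 × 10^4 per well, grown 24 h) were infected with 100 TCID50 of the named strain and given 3-fold dilutions from 0.01 to 200 μM. After 72 h at 37 °C, ATP was read by CellTiter-Glo and normalized to infected and uninfected controls. CC50 came from uninfected cells under the same dilutions, 72 h and ATP readout. SI = CC50/EC50.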

[10] = Oral bioavailability in Sprague-Dawley rat at 5 mg/kg measured upto 24 hrs by LC-MS/MS analysis; type: ADME, organism-based; settings: in vivo; method in brief: as §2
[11] = test system: RD; assay: Cytotoxicity against human RD cells assessed as inhibition of cell viability by measuring ATP level incubated for 72 hrs by cell titer-glo luminescent cell viability assay; type: functional
Method in brief: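 Uninfected RD cells seeded at 1.5 × 10^4/well and grown 24 h, then exposed to compound in 3-fold dilutions (0.01–200 μM), with DMSO as cell control. ATP read by CellTiter-Glo luminescence after 72 h; CC50 is the 50% cytotoxic concentration.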

[12] = Metabolic stability in Beagle dog liver microsomes assessed as half life at 1 uM incubated upto 60 mins in presence of NADPH by LC-MS/MS analysis; type: ADME, Canis lupus familiaris, Microsome; settings: 1 h; method in brief: as §1
[13] = AUC(0 to t) in Sprague-Dawley rat at 1 mg/kg, iv measured upto 24 hrs by LC-MS/MS analysis; type: ADME, organism-based; parameters: dose 1 mg/kg, time < 24 hrs, route iv; settings: in vivo; method in brief: as §2
[14] = Cmax in Sprague-Dawley rat at 5 mg/kg, po measured upto 24 hrs by LC-MS/MS analysis; type: ADME, organism-based; parameters: dose 5 mg/kg, time < 24 hrs, route po; settings: in vivo; method in brief: as §2
[15] = Half life in Sprague-Dawley rat at 1 mg/kg, iv measured upto 24 hrs by LC-MS/MS analysis; type: ADME, organism-based; settings: in vivo; method in brief: as §2
[16] = C0 in Sprague-Dawley rat at 1 mg/kg, iv measured upto 24 hrs by LC-MS/MS analysis; type: ADME, organism-based; settings: in vivo; method in brief: as §2
[17] = Metabolic stability in human liver microsomes assessed as half life at 1 uM incubated upto 60 mins in presence of NADPH by LC-MS/MS analysis; type: ADME, Microsome; settings: 1 h; method in brief: as §1

In the case of `Nc1ccc(-c2ccc3ncc(-c4noc(C(F)(F)F)n4)cc3c2)cc1`, the t1/2 [1] is reported as 0.683 h, the EC50 [2] is reported as 50 nM and the AUC [3] is reported as 307 ng·h/mL. For the same compound, the AUC [4] was 320 ng·h/mL, the AUC [5] was 268 ng·h/mL and the T [6] was 55 °C. The Tmax [7] was 1 h, the t1/2 [8] was 1.21 h and the “Ratio CC50/EC50” value [9] was greater than 50. The F [10] was 23.9%, the CC50 [11] was greater than 2500 nM and the t1/2 [12] was 0.288 h. For the same compound, the AUCt [13] was 253 ng·h/mL, the Cmax [14] was 108 ng/mL and the t1/2 [15] was 1.92 h. The C0 [16] was 637 ng/mL and the t1/2 [17] was 2.47 h.
